# High-throughput results (PubChem BioAssay)
# Hits are enriched below; roughly 4.2% of the tested compounds scored in any of these assays.
# HDAC3 inhib – human HDAC3 inhibition | O15379 | recombinant HDAC3, fluorogenic peptide/trypsin coupled, fluorescence | inhibition, % at 8.3 µM | actives 0.15% (n = 320,000) | AID 2718; in the data active = inhibition above about 26%, passing the limit was not always enough
# Target sequence (O15379 whole entry, looked up): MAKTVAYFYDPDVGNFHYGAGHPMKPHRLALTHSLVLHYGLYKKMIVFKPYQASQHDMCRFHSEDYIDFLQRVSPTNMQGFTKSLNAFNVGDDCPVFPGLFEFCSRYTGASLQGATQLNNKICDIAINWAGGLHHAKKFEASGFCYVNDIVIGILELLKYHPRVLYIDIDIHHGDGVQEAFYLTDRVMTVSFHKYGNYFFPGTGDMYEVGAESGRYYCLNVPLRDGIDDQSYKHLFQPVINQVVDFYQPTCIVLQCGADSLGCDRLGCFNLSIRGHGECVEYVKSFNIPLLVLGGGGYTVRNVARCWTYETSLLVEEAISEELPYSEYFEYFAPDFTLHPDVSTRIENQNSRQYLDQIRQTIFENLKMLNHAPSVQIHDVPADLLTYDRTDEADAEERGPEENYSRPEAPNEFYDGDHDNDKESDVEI
# PfM18AAP inh – PfM18AAP enzyme inhibition; actives 1.2% (n = 290,000); recombinant PfM18AAP, H-Glu-NHMec fluorogenic cleavage; AID 1822; inhibition, % at 7.35 µM;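 active = inhibition above the campaign mean inhibition over all tested compounds plus 3 SD, cut at about 28% in these data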;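 note: 0% = plate median of test compound wells and 100% = 2 mM ZnCl2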
# SENP1 FRET inh – inhibitors of human SENP1 SUMO protease catalytic domain; Q9P0U3; recombinant SENP1 catalytic domain, CyPet-SUMO1-YPet FRET cleavage; inhibition, % at 10 µM; actives 0.21% (n = 360,000); AID 624204;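 active = inhibition at least 30% at 10 µM, raw YFP signal under a set limit, fluorescence ratio 0.5 to 1.5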;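 note: 0% = enzyme with DMSO and 100% = no enzyme wells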
#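 material = recombinant human SENP1 catalytic domain, His6-tagged | quantity = 20 pM enzyme | reagent = 25 nM SUMO1 FRET substrate | compound dosing = 10 µM single point, 0.5% DMSO | timing = 50 min enzyme reaction, room temperature, light-protected | detection = FRET, CFP and YFP emission | control set = no-enzyme low, enzyme-DMSO high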
# CTSL1 counter – blocks F. hepatica cathepsin L1 in PFM18AAP counter-screen | recombinant F. hepatica cathepsin L1, Z-Leu-Arg-MCA fluorescence | inhibition, % at 5.96 µM | actives 0.49% (n = 300,000) | AID 1906;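 active = inhibition above the mean of all tested compounds plus 3 SD, set per screening campaign, cut at about 17% in these data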;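 note: 0% = plate median of test compound wells and 100% = 1 µM Z-Phe-Ala-diazomethylketone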
# AHR act – activates the human aryl hydrocarbon receptor; actives 2.5% (n = 320,000); AHR-responsive luciferase reporter cells, luminescence; P35869; activation, % at 5 µM; in the data active = activation above about 47%;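 note: 0% = vehicle wells and 100% = reference agonist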
# FXN GAA850 act – frataxin GAA850 promoter activation; actives 0.56% (n = 360,000); HEK293 lucGAA850 FXN promoter luciferase reporter, 24 h; percent of 10 µM SAHA response; activation, % at 6 µM; AID 540364;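 active = activation above the average of all compounds screened plus 3 SD, cutoff fixed separately per campaign, cut at about 7.5% in these data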;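 note: 0% = DMSO wells and 100% = 10 µM SAHA wells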
# An asterisk follows results filed as active; ? = inconclusive; · = no result shown.
SMILES,HDAC3 inhib,PfM18AAP inh,SENP1 FRET inh,CTSL1 counter,AHR act,FXN GAA850 act
CC(=O)c1cccc(N2Cc3ccccc3C2=NC(=O)CCl)c1,2,-7,-6,77*,2,-2
O=c1/c(=C\c2cc([N+](=O)[O-])cc([N+](=O)[O-])c2O)sc2nc3ccccc3n12,8,11,91*,4,12,0
CCn1nc(C(=O)NCc2ccco2)c(Cl)c1Cl,0,0,0,1,6,0
CSc1ccc(C2c3[nH]c4ccccc4c3CCN2C(=O)c2cc(C)n(C)n2)cc1 (centres undefined),?,-3,·,-1,49*,·
COc1cc(NC(=S)NC(C)(C)C)c(OC)cc1Cl,0,-1,1,0,14,2
CC(C)C[C@H](NC(=O)c1nc[nH]c1C(=O)NCc1ccc(CNC(=O)OC(C)(C)C)cc1)C(=O)OC(C)(C)C,35*,-5,-1,8,7,0
Clc1ccc(-c2csc(N/N=C/c3ccc4c(c3)OCO4)n2)cc1,12,0,-8,2,63*,3
CCc1ccccc1NC(=O)CSc1nnc([C@@H](N)Cc2ccccc2)o1,9,-1,2,68*,0,-1
Cc1nc2ccccn2c1-c1csc(Nc2cccc(C(=O)O)c2)n1,-2,31*,-3,-4,7,3
CC(=O)N(c1ccc2oc(=O)sc2c1)S(=O)(=O)c1cccc2cccnc12,2,14,2,3,0,3
CCOc1ccccc1/C=C/C(=O)c1ccc(Cl)cc1,5,-5,-1,3,70*,0
S=C(NCc1ccccn1)Nc1cccc(Cl)c1,7,30*,-2,-2,5,1
CC(C)NC(=O)N(C)C[C@@H]1Oc2ccc(NC(=O)CCN3CCOCC3)cc2CC(=O)N([C@@H](C)CO)C[C@@H]1C,0,·,2,·,-1,1
Cc1cccc(OCCOCCSc2ncccn2)c1,-7,6,1,-4,62*,1
COc1ccc(/C=C/C(=O)c2ccccc2)c(OC)c1,5,7,-61,-2,3,3
COc1cccc(OC)c1C(=O)Nc1sc2c(c1C#N)CCC2,-1,2,-3,-3,54*,0
COc1cc2cc(C#N)c(SCC(=O)Nc3cc(C)on3)nc2cc1OC,-1,7,-5,-1,1,1
O=C(Cc1ccccc1[N+](=O)[O-])NCC1(c2cccc3c2OCO3)OCCO1,·,·,-2,·,·,1
Oc1ccccc1/C=N/Nc1nc2ccccc2o1,·,19,-14,9,15,-8
O=C1CCC(C(=O)N2CCCCCC2)CN1Cc1cccc(C(F)(F)F)c1 (centres undefined),1,-4,2,3,0,0
Cc1ccc(-c2nsc(SCC(=O)NCc3ccc4c(c3)OCO4)n2)cc1,1,5,1,-1,10,2
Cc1csc(NC(=O)c2cc(-c3ccncc3)nc3ccccc23)n1,2,-5,7,-2,28,2
COc1ccc(C(=O)Nc2ccccc2C(=O)NCCN2CCOCC2)cc1,3,12,1,23*,1,3
Cc1nn(-c2ccc(Br)cc2)c(=O)c2ccccc12,3,10,2,6,57*,6
Cc1nc(NC(=O)c2ccccc2)sc1-c1cc(C(=O)O)nn1Cc1ccccc1,·,·,-1,·,·,0
SMILES,HDAC3 inhib,PfM18AAP inh,SENP1 FRET inh,CTSL1 counter,AHR act,FXN GAA850 act
COc1ccc(-c2cn3cc(C(=O)NN)ccc3n2)cc1,-42,3,0,2,55*,2
C=CCn1c(=N)n(CC(=O)c2ccc(Br)s2)c2ccccc21,1,-10,8,0,80*,-1
CCC(=O)Nc1nc2c(OC)ccc(C)c2s1,5,6,1,-2,34,1
Oc1ccc(C=NNc2nc3ccccc3s2)c(O)c1,·,·,-7,·,·,0
OCc1cccc(-c2cnc3c(Nc4cccc(OC(F)(F)C(F)F)c4)nccn23)c1,·,·,-14,·,·,4
CC(C)c1ccc(CN2CCC2(C)C(=O)Nc2cccc(Oc3ccccc3)c2)cc1 (centres undefined),·,·,2,·,·,0
C=CCN1CCN(C(=O)c2ccc3c(c2)OCO3)CC1,3,-1,0,-3,-1,-1
O=C(Nc1cnccn1)Nc1ccccc1F,13,-1,2,2,61*,2
CN(C)C(=O)Nc1ccccc1CC[N+](=O)[O-],4,3,1,-4,12,1
